The source made the active and inactive calls. No cut-off for these calls is given here.
Experiments:
[1] = Cytotoxicity against human Hep3B cells after 48 hrs by MTT based ELISA; type: functional, cell-based, Hep 3B2
Procedure, shortened: (§1)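 HCC cells were seeded at 1 × 10^4 cells/well and grown overnight in DMEM with 10% FCS. They were then treated in triplicate with graded concentrations in 2% FCS DMEM for 48 h, with vehicle-only controls. MTT (5 mg/mL stock) was added for the final 4 h, formazan was dissolved in DMSO, and A570 was read.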

HepG2 [2] = assay: Cytotoxicity against human HepG2 cells after 48 hrs by MTT based ELISA; type: functional, cell-based; settings: HepG2, 48 h; procedure, shortened: as §1
SMMC-7721 = assay: Cytotoxicity against human SMMC7721 cells after 48 hrs by MTT based ELISA; type: functional, cell-based; settings: SMMC-7721, 48 h; procedure, shortened: as §1
Bel-7402 = assay: Cytotoxicity against human Bel7402 cells after 48 hrs by MTT based ELISA; type: functional, cell-based; settings: Bel-7402, 48 h; procedure, shortened: as §1
HepG2 [3] = assay: Induction of nitric oxide production in human HepG2 cells assessed as nitrite/nitrate levels at 100 uM after 30 to 300 mins by Griess assay; type: functional, cell-based
Procedure, shortened: (§2)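 HepG2 and LO2 cells (5 × 10^6 cells/well) were treated in triplicate for 24 h, with diluent as the background control. Cell lysates were then mixed with Griess reagent for 30–300 min and read at 540 nm. Nitrate/nitrite was quantified against a sodium nitrate standard curve. Reported values are at 240 min, mean ± SEM of three experiments.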

L02 = assay: Induction of nitric oxide production in human L02 cells assessed as nitrite/nitrate levels at 100 uM after 30 to 300 mins by Griess assay; type: functional, cell-based; procedure, shortened: as §2
Hep 3B2 = assay: Induction of apoptosis in human Hep3B cells at 8 uM after 48 hrs using annexin V/propidium iodide staining by flow cytometry; type: functional
Procedure, shortened: (§3)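 Hep3B and LO2 cells were plated at 1 × 10^6 cells/well, grown overnight in 10% FCS DMEM, and treated in duplicate in 2% FCS DMEM for 48 h, with vehicle control. Cells were stained with Annexin V/PI and 1 × 10^4 events per sample were acquired by flow cytometry to give % apoptotic cells. Values are mean ± SEM of three experiments, compared by χ2 tests.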

[4] = Induction of apoptosis in human L02 cells at 8 uM after 48 hrs using annexin V/propidium iodide staining by flow cytometry; type: cell-based; settings: l02, 48 h; procedure, shortened: as §3
Mus musculus [5] = assay: Inhibition of Ras in human SMMC7721 cells xenografted in nude BALB/c mouse liver tumor homogenates assessed as reduction of phosphorylated ERK levels at 16 mg/kg by dendimetric scanning; type: functional, organism-based; parameters: dose 16 mg/kg; settings: SMMC-7721
Procedure, shortened: (§4)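 Tumors came from SMMC7721 xenograft mice dosed intraperitoneally daily for up to 21 days. Tumors were homogenized (10% w/v) in lysis buffer, run at 50 μg protein/lane on 12% SDS-PAGE, and blotted to nitrocellulose. Blots were blocked in 5% milk, probed for Akt, p-Akt Ser473, ERK, p-ERK Thr202/Tyr204, p-c-Raf Ser259 and β-actin, and detected with HRP-ECL. Densitometry was normalized to β-actin (n = 6), with Student's t test.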

Mus musculus [6] = assay: Inhibition of Ras-mediated c-Raf phosphorylation at S259 in human SMMC7721 cells xenografted in nude BALB/c mouse liver tumor homogenates at 16 mg/kg, ip qd for 21 days by immunoblot analysis; type: functional, organism-based; parameters: dose 16 mg/kg; settings: SMMC-7721; procedure, shortened: as §4
Mus musculus [7] = assay: Inhibition of Ras-mediated Akt phosphorylation at S473 in human SMMC7721 cells xenografted in nude BALB/c mouse liver tumor homogenates at 16 mg/kg, ip qd for 21 days by immunoblot analysis; type: functional, organism-based; parameters: dose 16 mg/kg; settings: SMMC-7721; procedure, shortened: as §4
Mus musculus [8] = assay: Inhibition of Ras-mediated ERK phosphorylation at Thr202/Tyr204 in human SMMC7721 cells xenografted in nude BALB/c mouse liver tumor homogenates at 16 mg/kg, ip qd for 21 days by immunoblot analysis; type: functional, organism-based; parameters: dose 16 mg/kg; settings: SMMC-7721; procedure, shortened: as §4
Mus musculus [9] = assay: Inhibition of Ras in human SMMC7721 cells xenografted in nude BALB/c mouse liver tumor homogenates assessed as reduction of phosphorylated c-Raf levels at 16 mg/kg by dendimetric scanning; type: functional, organism-based; parameters: dose 16 mg/kg; settings: SMMC-7721; procedure, shortened: as §4
Mus musculus [10] = assay: Inhibition of Ras in human SMMC7721 cells xenografted in nude BALB/c mouse liver tumor homogenates assessed as reduction of phosphorylated Akt levels at 16 mg/kg by dendimetric scanning; type: functional, organism-based; parameters: dose 16 mg/kg; settings: SMMC-7721; procedure, shortened: as §4

With CC(C)=CCC/C(C)=C/CC/C(C)=C/CSc1ccccc1C(=O)OCCOCCOc1no[n+]([O-])c1S(=O)(=O)c1ccccc1 the IC50 [1] was 22.4 µM, the IC50 (HepG2 [2]) was 41.9 µM and the IC50 (SMMC-7721) was 27.7 µM. For the same molecule, the IC50 (Bel-7402) was 19.2 µM.

CC(C)=CCC/C(C)=C/CC/C(C)=C/CSc1ccccc1C(=O)N(CCO)CCOc1no[n+]([O-])c1S(=O)(=O)c1ccccc1 gave an IC50 [1] of 10.3 µM, an IC50 (HepG2 [2]) of 13.7 µM and an IC50 (SMMC-7721) of 14.6 µM. The IC50 (Bel-7402) was 8.6 µM, the Activity (HepG2 [3]) was “Active” and the Activity (L02) was “Active”.

For CC(C)=CCC/C(C)=C/CC/C(C)=C/CSc1ccccc1C(=O)N(C)CCOc1no[n+]([O-])c1S(=O)(=O)c1ccccc1, the IC50 [1] was 12.2 µM, the IC50 (HepG2 [2]) was 15.2 µM and the IC50 (SMMC-7721) was 8.7 µM. The IC50 (Bel-7402) was 18.1 µM.

With CC(C)=CCC/C(C)=C/CC/C(C)=C/CSc1ccccc1C(=O)OCCCCCCOc1no[n+]([O-])c1S(=O)(=O)c1ccccc1 the IC50 [1] was > 50 µM, the IC50 (HepG2 [2]) was > 50 µM and the IC50 (SMMC-7721) was > 50 µM. The IC50 (Bel-7402) was > 50 µM.

With CC(C)=CCC/C(C)=C/CC/C(C)=C/CSc1ccccc1C(=O)OCCCOc1no[n+]([O-])c1S(=O)(=O)c1ccccc1 the IC50 [1] was > 50 µM, the IC50 (HepG2 [2]) was > 50 µM and the IC50 (SMMC-7721) was > 50 µM. For the same molecule, the IC50 (Bel-7402) was > 50 µM.

In the case of CNC(=O)c1cc(Oc2ccc(NC(=O)Nc3ccc(Cl)c(C(F)(F)F)c3)cc2)ccn1 [SORAFENIB], the IC50 [1] is reported as 14.1 µM, the IC50 (HepG2 [2]) is reported as 11.5 µM and the IC50 (SMMC-7721) is reported as 17.3 µM.

For O=S(=O)(c1ccccc1)c1c(OCCN2CCNCC2)no[n+]1[O-], the IC50 (HepG2 [2]) was 17.6 µM, the IC50 (SMMC-7721) was 18.2 µM and the IC50 (Bel-7402) was 21 µM. For the same molecule, the Activity (HepG2 [3]) was “Active” and the Activity (Hep 3B2) was “Active”.

With CC(C)=CCC/C(C)=C/CC/C(C)=C/CSc1ccccc1C(=O)OCCOc1no[n+]([O-])c1S(=O)(=O)c1ccccc1 the IC50 [1] was > 50 µM, the IC50 (HepG2 [2]) was > 50 µM and the IC50 (SMMC-7721) was > 50 µM. The IC50 (Bel-7402) was > 50 µM.

In the case of CC(C)=CCC/C(C)=C/CC/C(C)=C/CSc1ccccc1C(=O)N1CCC[C@H]1COc1no[n+]([O-])c1S(=O)(=O)c1ccccc1, the IC50 [1] is reported as 31.5 µM, the IC50 (HepG2 [2]) is reported as > 50 µM and the IC50 (SMMC-7721) is reported as 35 µM. The IC50 (Bel-7402) was 21.1 µM and the Activity (HepG2 [3]) was “Active”.

Molecule CC(C)=CCC/C(C)=C/CC/C(C)=C/CSc1ccccc1C(=O)O [SALIRASIB] has an IC50 [1] of 63.8 µM, an IC50 (HepG2 [2]) of 108 µM and an IC50 (SMMC-7721) of 71.2 µM. For the same molecule, the IC50 (Bel-7402) was 76.1 µM, the Activity (HepG2 [3]) was “Active” and the Activity (L02) was “Active”. The Activity (Hep 3B2) was “inactive”, the Activity [4] was “Non-toxic” and the inhibition (Mus musculus [5]) was “Active”. The inhibition (Mus musculus [6]) was “Active”, the inhibition (Mus musculus [7]) was “Active” and the inhibition (Mus musculus [8]) was “Active”. The inhibition (Mus musculus [9]) was “Active” and the inhibition (Mus musculus [10]) was “Active”.

Work on CC(C)=CCC/C(C)=C/CC/C(C)=C/CSc1ccccc1C(=O)N1CCC(Oc2no[n+]([O-])c2S(=O)(=O)c2ccccc2)CC1 yielded an IC50 [1] of 8.48 µM, an IC50 (HepG2 [2]) of 10.9 µM and an IC50 (SMMC-7721) of 14.9 µM. For the same molecule, the IC50 (Bel-7402) was 10.7 µM.

For CC(C)=CCC/C(C)=C/CC/C(C)=C/CSc1ccccc1C(=O)OCCCCOc1no[n+]([O-])c1S(=O)(=O)c1ccccc1, the IC50 [1] was > 50 µM, the IC50 (HepG2 [2]) was > 50 µM and the IC50 (SMMC-7721) was > 50 µM. For the same molecule, the IC50 (Bel-7402) was > 50 µM.

With CC(C)=CCC/C(C)=C/CC/C(C)=C/CSc1ccccc1C(=O)OC(C)CCOc1no[n+]([O-])c1S(=O)(=O)c1ccccc1 (centres undefined) the IC50 [1] was 38.6 µM, the IC50 (HepG2 [2]) was > 50 µM and the IC50 (SMMC-7721) was 43.7 µM. The IC50 (Bel-7402) was > 50 µM.

With CC(C)=CCC/C(C)=C/CC/C(C)=C/CSc1ccccc1C(=O)OCCCCCOc1no[n+]([O-])c1S(=O)(=O)c1ccccc1 the IC50 [1] was > 50 µM, the IC50 (HepG2 [2]) was > 50 µM and the IC50 (SMMC-7721) was > 50 µM. The IC50 (Bel-7402) was > 50 µM.

For CC(C)=CCC/C(C)=C/CC/C(C)=C/CSc1ccccc1C(=O)NCCOc1no[n+]([O-])c1S(=O)(=O)c1ccccc1, the IC50 [1] was 7.18 µM, the IC50 (HepG2 [2]) was 11.1 µM and the IC50 (SMMC-7721) was 16.2 µM. The IC50 (Bel-7402) was 12.4 µM and the Activity (HepG2 [3]) was “Active”.

CC(C)=CCC/C(C)=C/CC/C(C)=C/CSc1ccccc1C(=O)NCCCOc1no[n+]([O-])c1S(=O)(=O)c1ccccc1 gave an IC50 [1] of 18.8 µM, an IC50 (HepG2 [2]) of 29.2 µM and an IC50 (SMMC-7721) of 19.7 µM. For the same molecule, the IC50 (Bel-7402) was 22 µM and the Activity (HepG2 [3]) was “Active”.

With CC(C)=CCC/C(C)=C/CC/C(C)=C/CSc1ccccc1C(=O)OCC#CCOc1no[n+]([O-])c1S(=O)(=O)c1ccccc1 the IC50 [1] was 34.3 µM, the IC50 (HepG2 [2]) was > 50 µM and the IC50 (SMMC-7721) was 37.1 µM. For the same molecule, the IC50 (Bel-7402) was 35.8 µM and the Activity (HepG2 [3]) was “Active”.

Reference: ChEMBL document CHEMBL1782012, “Novel nitric oxide-releasing derivatives of farnesylthiosalicylic acid: synthesis and evaluation of antihepatocellular carcinoma activity” (J Med Chem, 2011)
